Bioassay records (PubChem)
This is a sample that favours compounds with a hit; in the whole collection about 2.9% have one here.
PAX8 reporter = PAX8 transcriptional activity inhibition; RMG-I TPO-luciferase reporter, SteadyGlo, 24 h; inhibition, % at 12.6 µM; 360,000 tested, 1.2% active;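 active = mean replicate inhibition at least 60% with every replicate also reaching 60%; inconclusive = only one of the two criteria is met; inactive = mean below 60% and not all replicates reaching 60%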;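 note: luciferase light reporting Pax8 driven TPO promoter activity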
CDK5 p35 inh = CDK5/p35 (human) kinase inhibition. Q00535+Q15078. Recombinant CDK5/p35, ADP-Glo luminescence, 60 min. inhibition, % at 10 µM. 330,000 tested, 0.01% active. AID 488839;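 active = highest replicate inhibition of at least 50% and at least 75% of replicates reaching 50%; inconclusive = only one of the two criteria met; inactive = both criteria failed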
Target sequence (Q00535 whole entry, looked up): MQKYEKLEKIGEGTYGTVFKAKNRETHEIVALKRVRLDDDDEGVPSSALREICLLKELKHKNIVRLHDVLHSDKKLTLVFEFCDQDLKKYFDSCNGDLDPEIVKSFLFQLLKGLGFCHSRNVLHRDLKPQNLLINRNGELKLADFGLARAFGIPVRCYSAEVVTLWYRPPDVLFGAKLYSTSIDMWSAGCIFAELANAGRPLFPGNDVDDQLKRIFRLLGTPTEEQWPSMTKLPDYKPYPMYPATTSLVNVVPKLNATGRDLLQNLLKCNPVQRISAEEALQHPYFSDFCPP
Target sequence (Q15078 whole entry, looked up): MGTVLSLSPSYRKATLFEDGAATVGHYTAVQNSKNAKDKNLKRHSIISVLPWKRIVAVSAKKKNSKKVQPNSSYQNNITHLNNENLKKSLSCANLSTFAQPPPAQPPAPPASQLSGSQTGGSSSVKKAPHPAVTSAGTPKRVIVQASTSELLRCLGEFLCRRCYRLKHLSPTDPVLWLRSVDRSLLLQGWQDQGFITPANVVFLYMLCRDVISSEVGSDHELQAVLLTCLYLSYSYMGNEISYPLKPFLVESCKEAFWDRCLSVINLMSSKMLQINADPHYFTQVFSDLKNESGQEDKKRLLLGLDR
GSIS activator = primary screen for activators of insulin secretion dependent on glucose, INS-1E cells, GLuc reporter luminescence; INS-1E GLuc reporter insulin secretion, 2-3 h; activation, % at 16.6 µM; 370,000 tested, 0.61% active;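 active = lowest replicate activation of at least 40%, so every replicate reaches that level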
Env fusion inh = inhibitors of HIV Env-mediated cell fusion. inhibition, % at 12.3 µM. HeLa-JRFL Env/CEM21 cell fusion, luciferase. AID 651610. 360,000 tested, 1.1% active;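 active = mean replicate inhibition score of at least 50 and every replicate individually at or above 50; inconclusive = only one of the two criteria met; inactive = mean below 50 and not all replicates reaching 50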
Cneo AK release = causes C. neoformans cell lysis | adenylate kinase release luminescence, 4 h; normalised: neutral wells 0, clomiphene wells 100 | lysis activity, % at 15 µM | 360,000 tested, 0.2% active;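 active = mean lysis activity across replicates of at least 80%, whatever share of replicates individually reach that level; inactive = mean lysis activity below 80%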
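Assay system: log-phase C. neoformans yeast / Quantity: yeast cell density of 5 × 10^6 cells/mL / Medium: fresh YPD growth medium / Compound: single dose / Timing: static 4 h at 37 °C with compound, 1 h detection / Measured by: adenylate kinase release luminescence / Read-out: lysis from increased AK signal / Benchmarks: Clomiphene as positive lysis control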
dFosB act-1 = activators of mouse delta FosB homodimer; P13346; purified delta FosB, TAMRA-CDK5 oligo fluorescence polarization; percent of positive-control signal above neutral wells; activation, % at 25 µM; 340,000 tested, 0.99% active;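 active = mean activation above about 17%, with every replicate also reaching it, limit read from the data, passing the limit was not always enough; inconclusive = only one of the two conditions met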
dFosB act-2 = activators of mouse delta FosB homodimer DNA binding | shares compounds with dFosB act-1 | purified delta FosB, TAMRA-CDK5 oligo fluorescence polarization; normalised: neutral wells 0, positive control 100 | activation, % at 24.9 µM | 2,400 tested, under 10 active;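 active = highest replicate activation at or above 34% and every replicate reaching that threshold; inconclusive = meets only one of the two criteria; inactive = meets neither criterion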;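 note: higher polarization means more probe DNA bound by delta FosB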
Numbers stand for hits; - = inactive; ? = inconclusive; . = not tested or not shown.

SMILES | PAX8 reporter | CDK5 p35 inh | GSIS activator | Env fusion inh | Cneo AK release | dFosB act-1 | dFosB act-2
O=C(c1cccc(F)c1)N1C[C@@H]2[C@H](c3ccccc31)[C@H](CO)N2C(=O)C1CC1 | - | . | - | . | - | . | .
O=C(CCCl)Nc1nnc(SCC(=O)NC2CCCC2)s1 | - | - | - | - | - | 19.6 | -
O=C(C[C@@H]1C[C@H]2c3cc(NC(=O)Nc4ccc(C(F)(F)F)cc4)ccc3O[C@H]2[C@H](CO)O1)NCc1ccc(Cl)cc1 | 94 | . | - | - | - | . | .
Cc1ccc(NC(=O)Cn2nc(C)c([N+](=O)[O-])c2C)cc1Cl | - | - | - | - | . | 27.8 | -
Cc1cc(NC(=O)CN2CCc3ccccc3C2)nc2c1c(=O)oc1ccccc12 | - | - | . | - | - | 31 | -
C[C@@H]1CCCCO[C@H](CN(C)Cc2ccc(C(=O)O)cc2)[C@H](C)CN([C@H](C)CO)C(=O)c2cc(N(C)C)ccc2O1 | - | . | - | - | - | . | .
CC(=O)Nc1ccc(Sc2ncccc2C(=O)Nc2cc(Cl)cc(Cl)c2)cn1 | . | - | - | . | - | 81.7 | -
C#CCOCCOCCOCCNc1nc(N2CCN(C(=O)[C@H]([C@@H](C)CC)n3cc([C@@H](N)CC(C)C)nn3)CC2)nc(N2CCN(C(=O)[C@H]([C@@H](C)CC)n3cc([C@@H](N)CC(C)C)nn3)CC2)n1 | - | - | . | - | - | 31 | -
Cc1ccc(NC(=O)[C@H](Cc2c[nH]c3ccccc23)NC(=O)[C@@H]2Cc3ccccc3CN2)c(C)c1 | . | - | - | . | - | 33.9 | -
C[C@@H]1CN([C@@H](C)CO)C(=O)c2cc(NC(=O)CCC(F)(F)F)ccc2O[C@@H]1CN(C)S(=O)(=O)c1ccc(Cl)cc1 | - | . | - | . | - | . | .
O=C(COc1ccc2ccccc2c1Br)Nc1ncn[nH]1 | . | - | - | . | . | 25 | -
CC(C)CN(C(=O)COC(=O)CSc1ccccc1)c1c(N)n(Cc2ccccc2)c(=O)[nH]c1=O | - | - | - | . | - | 29 | -
CC(=O)n1cc(/C=N/NC(=O)c2cccc(O)c2)c2ccccc21 | - | - | - | - | - | 27 | -
CC(=O)Nc1ccc(Sc2ncccc2C(=O)Nc2ccc(OC(F)(F)F)cc2)cn1 | . | - | - | . | . | 51.3 | -
COC(=O)C[C@H]1CC[C@H]2[C@@H](COc3ccc(NC(=O)c4ccccc4)cc3C(=O)N2C)O1 | - | . | - | . | . | . | .
CN(C)c1ccc(C=C2C=Cc3ccccc32)cc1 | - | - | . | - | - | - | .
C[C@@H]1CN([C@H](C)CO)C(=O)c2cccc(NC(=O)C3CCCCC3)c2O[C@@H]1CN(C)Cc1ccncc1 | - | . | - | . | - | . | .
CCCNC(=O)N1[C@@H](CO)[C@@H]2c3ccccc3N(C)C[C@@H]21 | - | . | - | . | - | . | .
Cc1ccc(S(=O)(=O)Nc2ccc3c(c2)C(=O)N([C@@H](C)CO)C[C@H](C)[C@H](CN(C)S(=O)(=O)c2cn(C)cn2)OCCCC[C@@H](C)O3)cc1 | - | . | - | - | - | . | .
O=C(Nc1ccc(OC(F)F)cc1)Nc1cccc(C(F)(F)F)c1 | . | - | . | 74.9 | - | - | .
COc1ccc(NC(=O)c2ccc(Cl)c(S(=O)(=O)N3CCc4ccccc4C3)c2)cn1 | - | - | - | 92 | . | - | .
Cc1cc(C)n(-c2nc3ccccc3nc2N2CCN(S(=O)(=O)c3ccc(F)c(C)c3)CC2)n1 | . | - | - | . | - | - | .
Cc1cc(C)c(C)c(C(=O)COC(=O)CNC(=O)CN2C(=O)c3ccccc3C2=O)c1C | - | - | - | - | - | 43.2 | ?
CCOc1ccc(CCNC(=O)COC(=O)c2ccc(C)s2)cc1OCC | - | - | 52 | - | - | - | .
O=C(Nc1ccc(-c2nc3ccccc3[nH]2)cc1)c1cccc(N2C(=O)CCC2=O)c1 | - | - | - | - | . | 36 | -
